In ChEMBL document CHEMBL1139534, “Inhibition of herpes simplex virus thymidine kinases by 2-phenylamino-6-oxopurines and related compounds: structure-activity relationships and antiherpetic activity in vivo” (J Med Chem, 2005):

Tests used:
[1] = target: T1, Thymidine kinase (Human herpesvirus 2, UniProt Q6L709); test: Inhibitory concentration against herpes simplex virus type 2 thymidine kinase; set-up: species or system Human alphaherpesvirus 2
T1 sequence (Q6L709 whole entry): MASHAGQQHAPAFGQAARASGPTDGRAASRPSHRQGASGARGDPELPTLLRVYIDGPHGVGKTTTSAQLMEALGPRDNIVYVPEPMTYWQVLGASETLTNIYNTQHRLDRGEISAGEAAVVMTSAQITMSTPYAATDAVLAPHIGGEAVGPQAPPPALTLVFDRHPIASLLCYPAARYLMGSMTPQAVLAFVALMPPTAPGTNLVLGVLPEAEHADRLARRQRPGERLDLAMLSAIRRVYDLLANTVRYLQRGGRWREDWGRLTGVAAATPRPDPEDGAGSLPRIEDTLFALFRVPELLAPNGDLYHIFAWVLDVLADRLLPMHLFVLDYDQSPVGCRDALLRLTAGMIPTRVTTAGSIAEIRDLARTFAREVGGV
Outline: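 Recombinant His-tagged HSV-2 TK expressed in E. coli, Ni-NTA purified. Products captured on DEAE paper and counted by scintillation. Inhibitor diluted from DMSO stocks, at least five concentrations in duplicate; IC50 is the concentration halving activity.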

[2] = target: T2, Thymidine kinase (Human herpesvirus 1 (strain SC16) (HHV-1) (Human herpes simplex virus1), UniProt P06479); test: Inhibitory concentration against herpes simplex virus type 1 thymidine kinase
T2 sequence (P06479 whole entry): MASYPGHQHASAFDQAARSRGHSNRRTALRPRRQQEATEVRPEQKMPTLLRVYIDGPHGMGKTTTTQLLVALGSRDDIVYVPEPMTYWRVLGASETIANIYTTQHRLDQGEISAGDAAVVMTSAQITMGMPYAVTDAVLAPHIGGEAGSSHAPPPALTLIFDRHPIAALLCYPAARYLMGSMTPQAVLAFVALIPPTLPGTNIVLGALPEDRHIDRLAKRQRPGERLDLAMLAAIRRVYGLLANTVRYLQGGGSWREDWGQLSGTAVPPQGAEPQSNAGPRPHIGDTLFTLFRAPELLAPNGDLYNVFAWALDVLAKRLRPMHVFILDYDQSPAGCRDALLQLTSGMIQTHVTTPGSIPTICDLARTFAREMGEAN

[3] = tested on: Mus musculus; test: Effect on HSV-1 encephalitis in mice following intraperitoneal dosage at 100 mg/kg; expressed as mean day of death; assay type: functional
Outline: (§1)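 Female BALB/c mice, 6 weeks old, groups of 10, anesthetized with ketamine/xylazine. Corneas lightly scratched, then 10⁶ PFU per eye applied in culture medium (HSV-1 McKrae or HSV-2 G, Vero-grown). Compound given ip as corn-oil suspension, 0.1 mL, twice daily for 5 days; vehicle controls. Mice alive at 30 days counted survivors; day of death recorded for the rest.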

[4] = tested on: Mus musculus; test: Effect on HSV-2 encephalitis in mice following intraperitoneal dosage at 100 mg/kg; expressed as mean day of death; assay type: functional; outline: as §1
[5] = tested on: Mus musculus; test: Effect on HSV-1 encephalitis in mice following intraperitoneal dosage at 100 mg/kg; expressed as number of survivors/10; assay type: functional; outline: as §1
[6] = tested on: Mus musculus; test: Effect on ocular HSV-2 reactivation in mice following intraperitoneal dosage at 200 mg/kg; expressed as HSV-2 positive cultures/15 mice; assay type: functional, Eye
Outline: (§2)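 Female BALB/c mice, 6 weeks old, ocularly infected with HSV-2 strain G (Vero-grown) to establish trigeminal latency. Groups of 15 received a single ip dose as a corn oil suspension, with a corn oil-only group. Thirty minutes later they were immersed in 43 °C water for 10 min as hyperthermic stress. Eyes were swabbed after 24 h for infectious virus, and virus-positive cultures were counted per group.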

[7] = tested on: Mus musculus; test: Effect on HSV-2 encephalitis in mice following intraperitoneal dosage at 100 mg/kg; expressed as number of survivors/10; assay type: functional; outline: as §1
[8] = tested on: Mus musculus; test: Effect ocular HSV-2 reactivation in mice following intraperitoneal dosage at 200 mg/kg; expressed as HSV-2 positive cultures/15 mice; assay type: functional, Eye; outline: as §2
[9] = tested on: Mus musculus; test: Effect on HSV-1 encephalitis in mice following intraperitoneal dosage at 400 mg/kg; expressed as number of survivors/10; assay type: functional; outline: as §1
[10] = tested on: Mus musculus; test: Effect on HSV-2 encephalitis in mice following intraperitoneal dosage at 400 mg/kg; expressed as number of survivors/10; assay type: functional; outline: as §1
[11] = tested on: Mus musculus; test: Effect on HSV-2 encephalitis in mice following intraperitoneal dosage at 200 mg/kg; expressed as number of survivors/10; assay type: functional; outline: as §1
[12] = tested on: Mus musculus; test: Effect on HSV-1 encephalitis in mice following intraperitoneal dosage at 200 mg/kg; expressed as number of survivors/10; assay type: functional; outline: as §1
[13] = tested on: Mus musculus; test: Effect on HSV-1 encephalitis in mice following intraperitoneal dosage at 200 mg/kg; expressed as mean day of death; assay type: functional; outline: as §1
[14] = tested on: Mus musculus; test: Effect on HSV-2 encephalitis in mice following intraperitoneal dosage at 200 mg/kg; expressed as mean day of death; assay type: functional; outline: as §1
[15] = tested on: Mus musculus; test: Effect on HSV-1 encephalitis in mice following intraperitoneal dosage at 400 mg/kg; expressed as mean day of death; assay type: functional; outline: as §1
[16] = tested on: Mus musculus; test: Effect on HSV-2 encephalitis in mice following intraperitoneal dosage at 400 mg/kg; expressed as mean day of death; assay type: functional; outline: as §1
[17] = target: T2, Thymidine kinase; test: Binding affinity for herpes simplex virus type 1 thymidine kinase
[18] = target: T1, Thymidine kinase; test: Binding affinity for herpes simplex virus type 2 thymidine kinase; set-up: species or system Human alphaherpesvirus 2
Outline: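 His-tagged recombinant HSV-2 TK, expressed in E. coli DH5α and purified on Ni-NTA. Incubated 15 min at 37 °C in 30 mM HEPES-K+ pH 7.5, 6 mM MgCl2, 6 mM ATP, 0.5 mM DTT, with several [3H-methyl]TdR concentrations and inhibitor diluted from DMSO stocks. Phosphorylated product retained on DEAE paper disks and counted by scintillation. Ki taken from double-reciprocal (Lineweaver-Burk) plots.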

SMILES	IC50 [1]	IC50 [2]	further results
Oc1nc(Nc2ccccc2)nc2c1ncn2CCCCN1CCCc2ccccc21	47 nM	350 nM	–
CCN(CC)CCCCn1cnc2c(O)nc(Nc3ccccc3)nc21	230 nM	4500 nM	–
OCCCn1cnc2c(O)nc(Nc3ccccc3)nc21	1500 nM	2000 nM	Activity [3]: 9.7; Activity [4]: 10.7; Activity [5]: 1; Activity [6]: 9; Activity [7]: 0
Oc1nc(Nc2ccccc2)nc2c1ncn2CCCCN1CCCC(O)C1 (stereo not given)	310 nM	5700 nM	–
CC1CN(CCCCn2cnc3c(O)nc(Nc4ccccc4)nc32)CC(C)N1 (stereo not given)	800 nM	7100 nM	–
Nc1nc2c(ncn2COCCO)c(=O)[nH]1 [ACYCLOVIR]	–	–	Activity [3]: 13; Activity [4]: 17.2; Activity [5]: 7; Activity [6]: 10; Activity [7]: 6
OCCC1CCCCN1CCCCn1cnc2c(O)nc(Nc3ccccc3)nc21 (stereo not given)	65 nM	770 nM	–
OCCCCn1cnc2c(O)nc(Sc3ccccc3)nc21	2000 nM	500 nM	Activity [8]: 10
Oc1nc(Nc2ccccc2)nc2c1ncn2CCCCN1CCC(O)CC1	710 nM	8200 nM	–
O=c1[nH]c(Nc2ccccc2)nc2c1ncn2CCCCO	–	–	Activity [9]: 9; Activity [10]: 10; Activity [11]: 9; Activity [3]: 9.5; Activity [4]: 15.7; Activity [5]: 3; Activity [12]: 6; Activity [6]: 4; Activity [13]: 11.8; Activity [14]: 18; Activity [15]: 11; Activity [7]: 4
O=C(O)P(=O)(O)O [FOSCARNET]	–	–	Activity [9]: 7; Activity [10]: 6; Activity [11]: 4; Activity [3]: 9.2; Activity [4]: 15.2; Activity [5]: 1; Activity [12]: 5; Activity [6]: 7; Activity [13]: 10.4; Activity [14]: 17.8; Activity [15]: 12.3; Activity [7]: 0; Activity [16]: 18.5
OCCN(CCO)CCCCn1cnc2c(O)nc(Nc3ccccc3)nc21	340 nM	5200 nM	–
CN(c1ccccc1)c1nc2c(ncn2CCCCO)c(=O)[nH]1	37000 nM	16000 nM	–
Oc1nc(Nc2ccccc2)nc2c1ncn2CCCCN1CCC(N2CCCCC2)CC1	1000 nM	16500 nM	–
COC1CCCN(CCCCn2cnc3c(O)nc(Nc4ccccc4)nc32)C1 (stereo not given)	150 nM	2500 nM	–
COC1CCN(CCCCn2cnc3c(O)nc(Nc4ccccc4)nc32)CC1	140 nM	2300 nM	–

SMILES	IC50 [1]	IC50 [2]	further results
O=C(O)CCCn1cnc2c(O)nc(Nc3ccccc3)nc21	700 nM	1000 nM	Activity [6]: 11
Oc1nc(Nc2ccccc2)nc2c1ncn2CCCCN1CCCCC1c1ccccc1 (stereo not given)	90 nM	550 nM	–
Cl.Cl.Oc1nc(Nc2ccccc2)nc2c1ncn2CCCCN1CCCCC1	220 nM	1600 nM	Activity [4]: 15.2; Activity [6]: 11; Activity [7]: 0
CN(C)CCCCn1cnc2c(O)nc(Nc3ccccc3)nc21	620 nM	3600 nM	–
O=c1[nH]c(Oc2ccccc2)nc2c1ncn2CCCCO	9000 nM	750 nM	–
N#CC1(c2ccccc2)CCN(CCCCn2cnc3c(O)nc(Nc4ccccc4)nc32)CC1	220 nM	410 nM	–
Nc1nc2c(ncn2CCCCO)c(=O)[nH]1	160000 nM	60000 nM	–
Oc1nc(Nc2ccccc2)nc2c1ncn2CCCCN1CCC(O)(c2ccc(Cl)c(C(F)(F)F)c2)CC1	200 nM	2000 nM	–
Cl.Cl.Oc1nc(Nc2ccccc2)nc2c1ncn2CCCCN1CCCC2CCCCC21 (stereo not given)	13 nM	150 nM	Ki [17]: 30 nM; Activity [11]: 0; Activity [6]: 10; Activity [14]: 15.4; Ki [18]: 5 nM
Oc1nc(Nc2ccccc2)nc2c1ncn2CCCCN1CCCC1CN1CCCCC1 (stereo not given)	130 nM	1000 nM	–
OCCCCCn1cnc2c(O)nc(Nc3ccccc3)nc21	54000 nM	15000 nM	Activity [3]: 10.7; Activity [4]: 11.2; Activity [5]: 0; Activity [6]: 8; Activity [7]: 1
C=CCN(CC=C)CCCCn1cnc2c(O)nc(Nc3ccccc3)nc21	420 nM	2100 nM	–
O=c1[nH]c(Nc2ccccc2)nc2c1ncn2CCO	–	4400 nM	–
CCN(C)CCCCn1cnc2c(O)nc(Nc3ccccc3)nc21	380 nM	4700 nM	–
COCCCCn1cnc2c(=O)[nH]c(Nc3ccccc3)nc21	14000 nM	12000 nM	–
